# Active and inactive are the calls of the source. No cut-off for these calls is given here.
# Experiments:
# MDA-MB-231 [1] = assay: Antiproliferative activity against human MDA-MB-231 cells at 0.5 to 2 uM for 2 days by Guava viacount assay; format: functional, cell-based; details: dose 0.5-2 µM, time 2.0 day
# In short: (§1)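 Cells plated at 2 × 10^4 (24-well) or 1 × 10^5 (12-well), exposed to a range of GSK343 concentrations for 2 days against DMSO solvent control; cell number and viability read by Guava ViaCount flow cytometry, relative to DMSO. Triplicate; mean ± SD.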
# MDA-MB-231 [2] = assay: Antiproliferative activity against human MDA-MB-231 cells assessed as increase in cell death at 10 uM for 2 days by Guava viacount assay; format: functional, cell-based; details: time 2.0 day; in short: as §1
# MDA-MB-436 [3] = assay: Antiproliferative activity against human MDA-MB-436 cells assessed as increase in cell death at 10 uM for 2 days by Guava viacount assay; format: functional, cell-based; details: time 2.0 day; in short: as §1
# MDA-MB-453 = assay: Antiproliferative activity against human MDA-MB-453 cells assessed as increase in cell death at 10 uM for 2 days by Guava viacount assay; format: functional, cell-based; details: time 2.0 day; in short: as §1
# MDA-MB-361 = assay: Cytotoxicity against human MDA-MB-361 cells assessed as increase in cell death at 10 uM for 2 days by Guava viacount assay; format: toxicity, cell-based; details: mda-mb-361, 48 h, time 2 day; in short: as §1
# MDA-MB-436 [4] = assay: Induction of cell cycle arrest in human MDA-MB-436 cells assessed as accumulation of cells at S phase measured at 2 uM by BrdU/PI staining based flow cytometric analysis (reference value: 39.5%); format: functional
# MDA-MB-231 [5] = assay: Induction of cell cycle arrest in human MDA-MB-231 cells assessed as accumulation of cells at S phase measured at 2 uM by BrdU/PI staining based flow cytometric analysis (reference value: 44.6%); format: functional
# MDA-MB-436 [6] = assay: Induction of cell cycle arrest in human MDA-MB-436 cells assessed as accumulation of cells at G1 phase measured at 2 uM by BrdU/PI staining based flow cytometric analysis (reference value: 48.3%); format: functional
# MCF7 [7] = assay: Antiproliferative activity against human MCF7 cells assessed as increase in global H3K9me3 expression level by immunoblot analysis; format: toxicity, cell-based
# In short: (§2)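 Cells exposed to GSK343 at 2 µM (standard level unless stated otherwise), lysed and immunoblotted; α-tubulin and total H3 as loading controls.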
# MDA-MB-231 [8] = assay: Antiproliferative activity against human MDA-MB-231 cells assessed as downregulation of PCNA by immunoblot analysis; format: functional, cell-based; in short: as §2
# BT-474 [9] = assay: Upregulation of TP53 gene in human BT-474 cells at 2 uM by qRT-PCR analysis; format: functional, cell-based
# In short: (§3)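 Relative transcript levels measured by qRT-PCR in cells treated with 2 µM inhibitor, normalised to DMSO-treated control cells. Triplicate experiments unless stated otherwise; mean ± SD reported; unpaired two-tailed Student's t-test at p < 0.05.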
# MDA-MB-436 [10] = assay: Upregulation of CDKN1A gene in human MDA-MB-436 cells at 2 uM by qRT-PCR analysis; format: functional, cell-based; in short: as §3
# MCF7 [11] = assay: Effect on human MCF7 cells assessed as increase in TET1 transcription by qRT-PCR analysis; format: functional, cell-based
# In short: (§4)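 qRT-PCR of TET1, TET2 and TET3 transcripts in breast cancer cells exposed to GSK343 (2 µM unless otherwise indicated), shown relative to DMSO-treated cells. Mean ± SD, triplicate unless stated.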
# BT-474 [12] = assay: Effect on human BT-474 cells assessed as increase in TET2 transcription by qRT-PCR analysis; format: functional, cell-based; in short: as §4
# BT-474 [13] = assay: Effect on human BT-474 cells assessed as increase in TET3 transcription by qRT-PCR analysis; format: functional, cell-based; in short: as §4
# MDA-MB-231 [14] = assay: Downregulation of EZH2 in human MDA-MB-231 cells at 2 uM for 2 days by immunoblot analysis; format: functional, cell-based; details: time 2.0 day
# MDA-MB-436 [15] = assay: Effect on […] in human MDA-MB-436 cells assessed as repression in TET1 promoter EZH2 by ChiP-qPCR analysis; format: functional, cell-based
# In short: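 Cells treated with GSK343 or DMSO; chromatin immunoprecipitated with anti-EZH2 or anti-H3K27me3 antibody and quantified by qPCR with primers for the TET1 promoter; input as internal control, IgG as negative control.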
# MDA-MB-231 [16] = assay: Antiproliferative activity in human MDA-MB-231 cells expressing shTET1 assessed as increase in SA-beta-gal positive cells by SA-beta-gal staining analysis (reference value: 9+/-1.5%); format: functional
# MDA-MB-436 [17] = assay: Antiproliferative activity in human MDA-MB-436 cells expressing shTET1 assessed as increase in SA-beta-gal positive cells by SA-beta-gal staining analysis (reference value: 8.2+/-2.4%); format: functional
# MDA-MB-436 [18] = assay: Effect on human MDA-MB-436 cells expressing shTET1 assessed as reduction in cyclinA by immunoblot analysis; format: functional, cell-based
# MDA-MB-231 [19] = assay: Effect on human MDA-MB-231 cells expressing shTET1 assessed as reduction in PCNA by immunoblot analysis; format: functional, cell-based
# MDA-MB-436 [20] = assay: Effect on human MDA-MB-436 cells expressing shTET1 assessed as reduction in PCNA by immunoblot analysis; format: functional, cell-based
# MDA-MB-231 [21] = assay: Effect on human MDA-MB-231 cells expressing shTET1 assessed as increase in H3K9me3 cascade by immunoblot analysis; format: functional, cell-based
# MDA-MB-436 [22] = assay: Cytotoxicity against human MDA-MB-436 cells assessed as killing of cells at 2 uM in presence of adriamycin; format: functional, cell-based
# In short: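 Viability after a range of adriamycin concentrations given alone or together with 2 µM GSK343, measured by Guava ViaCount; mean ± SD.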
# MDA-MB-436 [23] = assay: Effect on human MDA-MB-436 cells assessed as apoptotic phenotype by measuring increase in PUMA expression level at 2 uM in presence of adriamycin by immunoblot analysis; format: functional, cell-based
# In short: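 Immunoblot of cell lysates after 0.05 µg/ml adriamycin alone, with 2 µM GSK343, or DMSO. α-Tubulin and total H3 used as loading controls.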
# MDA-MB-231 [24] = assay: Induction of apoptosis in human MDA-MB-231 cells assessed as decrease in accumulation of cells at S phase in presence of adriamycin by BrdU/PI-based cell cycle analysis; format: functional
# In short: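 Cell cycle by BrdU/PI staining and flow cytometry, giving G1, S and G2 fractions. Cells received 0.005 µg/ml adriamycin with or without 2 µM GSK343, or DMSO. Mean ± SD.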
# MDA-MB-231 [25] = assay: Antitumor activity against human MDA-MB-231 cells xenografted in Crl:NU-Foxn1-nu/nu mouse assessed as reduction in tumor administered at 5 mg/kg, ip in presence of adriamycin treated for 21 days; format: functional, organism-based; details: time 21.0 day
# MDA-MB-231 [26] = assay: Induction of apoptosis in human MDA-MB-231 cells xenografted in Crl:NU-Foxn1-nu/nu mouse assessed as apoptotic cells in tumor administered at 5 mg/kg, ip in presence of adriamycin treated for 21 days by TUNEL staining analysis; format: functional, organism-based; details: time 21.0 day
# In short: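 TUNEL staining of xenograft tumor sections. Dosing started when tumors reached about 50 mm3: twice-weekly intraperitoneal GSK343 5 mg/kg, adriamycin 1 mg/kg, the combination, or DMSO solvent control, for 21 days.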
# MDA-MB-436 [27] = assay: Effect on human MDA-MB-436 cells assessed as increase in TET1 mRNA level by qRT-PCR analysis
# MDA-MB-231 [28] = assay: Effect on human MDA-MB-231 cells assessed as increase in TET1 protein level by qRT-PCR analysis
smiles,measurement,setting,value
CCCc1cc(C)[nH]c(=O)c1CNC(=O)c1cc(-c2ccnc(N3CCN(C)CC3)c2)cc2c1cnn2C(C)C,Activity,MDA-MB-231 [1],Active
same,Activity,MDA-MB-231 [2],Active
same,Activity,MDA-MB-436 [3],Active
same,Activity,MDA-MB-453,Active
same,Activity,MDA-MB-361,Non-Toxic
same,Activity,MDA-MB-436 [4],15.2%
same,Activity,MDA-MB-231 [5],16.1%
same,Activity,MDA-MB-436 [6],71.1%
same,Activity,MCF7 [7],Non-Toxic
same,Activity,MDA-MB-231 [8],Active
same,Activity,BT-474 [9],inactive
same,Activity,MDA-MB-436 [10],Active
same,Activity,MCF7 [11],inactive
same,Activity,BT-474 [12],inactive
same,Activity,BT-474 [13],inactive
same,Activity,MDA-MB-231 [14],Active
same,Activity,MDA-MB-436 [15],Active
same,Activity,MDA-MB-231 [16],12.3%
same,Activity,MDA-MB-436 [17],20.3%
same,Activity,MDA-MB-436 [18],inactive
same,Activity,MDA-MB-231 [19],inactive
same,Activity,MDA-MB-436 [20],inactive
same,Activity,MDA-MB-231 [21],inactive
same,Activity,MDA-MB-436 [22],Active
same,Activity,MDA-MB-436 [23],Active
same,Activity,MDA-MB-231 [24],Active
same,Activity,MDA-MB-231 [25],Active
same,Activity,MDA-MB-231 [26],Active
same,Activity,MDA-MB-436 [27],Active
same,Activity,MDA-MB-231 [28],Active
